Bioassay records: PubChem, several laboratories
Rows were chosen to be rich in hits. Some 1.5% of all compounds tested hit in one or more screens of this group.
Fh CTSL1 inh – blocks F. hepatica cathepsin L1 in PFM18AAP counter-screen. recombinant F. hepatica cathepsin L1, Z-Leu-Arg-MCA fluorescence. inhibition, % at 5.96 µM. actives 0.49% (n = 300,000). AID 1906;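 active means inhibition above the mean of all tested compounds plus 3 SD, set per screening campaign, cut at about 17% in these data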;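 further: 0% = plate median of test compound wells and 100% = 1 µM Z-Phe-Ala-diazomethylketone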
DAGLB inh – blocks human DAGLB lipase activity; Q8NCG7; HEK293T DAGLB membrane lysate, EnzChek fluorogenic substrate; inhibition, % at 5.17 µM; actives 0.059% (n = 340,000); AID 504411; in the data active means inhibition above about 34%;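 further: 0% = enzyme with vehicle and 100% = wells lacking enzyme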
NRP1-CendR mod – NRP-1/CendR interaction modulation; inhibition, % at 25 µM; FAM-RPARPAR peptide binding to NRP-1, fluorescence polarization; actives 0.85% (n = 360,000);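 active means inhibition or corrected inhibition above about 18%, plus a signal ratio from 0.5 to 1.5, limit read from the data, passing the limit was not always enough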
UCH37 DUB inh – blocks the human deubiquitinase UCH37. Q9Y5K5. purified proteasome/UCH37, Ub-AMC cleavage fluorescence. inhibition, % (no concentration beside the values). actives 0.33% (n = 330,000). AID 588478;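 active means mean inhibition over replicate wells above about 20%, limit read from the data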;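 further: 0% = compound-free wells with enzyme and 100% = wells lacking proteasome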
Target sequence (Q9Y5K5 whole entry, looked up): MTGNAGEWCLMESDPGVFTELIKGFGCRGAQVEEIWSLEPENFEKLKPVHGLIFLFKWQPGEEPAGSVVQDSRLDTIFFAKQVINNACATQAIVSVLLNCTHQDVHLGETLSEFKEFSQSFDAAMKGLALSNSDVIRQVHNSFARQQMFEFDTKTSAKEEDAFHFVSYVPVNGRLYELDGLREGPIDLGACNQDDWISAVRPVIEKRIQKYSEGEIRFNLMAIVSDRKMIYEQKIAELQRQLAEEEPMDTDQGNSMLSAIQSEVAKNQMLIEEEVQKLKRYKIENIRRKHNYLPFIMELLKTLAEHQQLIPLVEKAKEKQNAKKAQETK
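Schedule: 30 min plus 25 min, room temperature / Material: human UCH37 within purified proteasomes / Technique: AMC fluorescence intensity at 355/460 nm / Buffer or medium: pH 7.4 Tris-HCl (50 mM) with ovalbumin, ATP-MgCl2, DTT / Controls: wells without proteasome as full block, compound-free enzyme plus substrate as uninhibited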
MT1-MMP act inh – MT1-MMP (human) activation inhibition. actives 0.061% (n = 360,000). GFP/RFP ratio change, % at 20 µM. HT1080 RFP-PRO-GFP cells, GFP/RFP ratio fluorescence, overnight; percent of plate control window, DMSO zero;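 active means GFP/RFP ratio change of at least 30% with cell ATP level not reduced by more than half and red fluorescence within 50% of control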
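Assay system – RFP-PRO-GFP reporter HT1080 cells · Compound dosing – single dose of 20 µM compound, 1% DMSO final · Incubation – overnight compound exposure at 37 °C · Measure – GFP/RFP fluorescence ratio · Benchmarks – DMSO wells and RFP-L50D-GFP cells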
Numbers without * were called inactive; x = no result given.

SMILES	Fh CTSL1 inh	DAGLB inh	NRP1-CendR mod	UCH37 DUB inh	MT1-MMP act inh
COc1cccc(C=Nn2c(-c3cc(C)[nH]n3)n[nH]c2=S)c1O	x	x	x	3.3	x
CC(C)C(NC(=O)c1ccco1)C(=O)NCC(c1ccco1)N1CCCCC1 (stereo not drawn)	78.5*	-0.5	-10.8	-0.9	-0.8
CCOc1ccccc1NC(=O)COC(=O)c1ccccc1SCC(=O)N1CCCC1	1.0	-1.6	-1.9	-0.2	1.5
COc1cccc(C2=NN(C(=O)c3ccccc3)C(O)(C(F)(F)F)C2)c1 (stereo not drawn)	1.4	-6.5	1.0	5.5	-2.9
Cc1ccc(Cl)c(NC(=O)CSc2cccc[n+]2[O-])c1Cl	x	-1.2	27.8*	-2.2	3.8
COCCn1cnc2c(c1=O)c1nc3ccccc3nc1n2N=Cc1cccc(OC)c1	x	x	x	1.7	x
CCOC(=O)/C(C#N)=C1/C=CN(c2ccccc2)C=N1	4.6	-1.8	1.3	20.8*	-1.0
CSc1nncn1N=Cc1cc(Cl)ccc1F	x	x	x	0.3	x
COc1ccc(C(C)(C)C)cc1NC(=O)CCc1c(C)noc1C	x	-0.6	28.4*	x	-2.0
O=C(NCc1cccnc1)[C@@H]1CC=C[C@@H]2CCN(Cc3ccccc3)C(=O)[C@@H]21	5.5	-2.1	32.4*	0.8	1.2
CNc1cncc(-c2ccccc2NC(C)=O)n1	x	x	32.3*	x	-1.8
CN(C(=O)COC(=O)Cc1c(Cl)cccc1Cl)C1CCS(=O)(=O)C1 (stereo not drawn)	x	-0.1	26.5*	x	2.6
Cc1ccc(NS(=O)(=O)c2cc([N+](=O)[O-])ccc2NNC(=S)Nc2cc(C)ccc2C)c(C)c1	4.8	33.1	-51.1	9.3	-22.6
C/C(=N\NC(N)=S)C1(C)CCCCC1	29.7*	0.0	2.6	x	-1.6
CCCN1CCC(NC(=O)Nc2ccc(OC)c(OC)c2)CC1	-2.1	-2.0	49.1*	0.4	5.3
CCc1ccc(-c2cn(-c3nc(C)cc(C)n3)c(=N)o2)cc1	61.5*	-3.7	3.7	5.2	2.9
O=c1cc(CSc2n[nH]c(-c3ccncc3)n2)nc2sccn12	-1.4	-1.2	23.5*	2.7	4.8
COc1ccc(Cl)cc1NC(=S)NNC(=O)c1cccs1	1.5	5.4	5.0	0.3	1.5
CCCN1CCCc2cc(CN)ccc21	14.5	-3.8	25.2*	-16.9	-8.4
COc1ccc(CNC(=O)CCc2c[nH]c3ccccc23)cc1	-9.2	-1.1	27.0*	-0.5	0.5
CC(=O)c1cccc(OCc2cc(C(=O)NCCC3=CCCCC3)no2)c1	3.6	-3.6	14.2	22.2*	3.2
CNC(=O)c1ccccc1Sc1ccccc1C#N	-3.9	-0.5	32.3*	0.7	4.4
CCN(CC)c1ccc(/C=C(\C#N)C(=O)NCc2ccco2)cc1	23.1*	x	x	1.0	x
Oc1ccc(C=NNC(=S)NCCN2CCOCC2)c(O)c1	x	x	x	-3.6	x
O=C1c2ccccc2NC(c2cccnc2)N1c1ccccc1F (stereo not drawn)	0.7	-2.6	-13.0	x	2.5
SMILES	Fh CTSL1 inh	DAGLB inh	NRP1-CendR mod	UCH37 DUB inh	MT1-MMP act inh
CCOC(=O)CSc1nnc([C@H](CC(C)C)NC(=O)OC(C)(C)C)o1	x	-2.4	-3.8	-0.7	0.5
CC(=O)Nc1ccc(S(=O)(=O)N2CCN(c3ccc(C)c(Cl)c3)CC2)cc1	19.8*	2.1	-1.8	1.3	11.3
Cc1c(NC(=O)Cn2nc(C(=O)O)c3ccccc3c2=O)c(=O)n(-c2ccccc2)n1C	-4.6	0.1	15.4	-2.6	14.2
CON=C(CS(=O)(=O)Cc1ccccc1Cl)c1ccc(Cl)cc1Cl	x	x	x	2.2	x
CCOC(=O)c1cc2c(s1)-c1c(C)cccc1OC2	18.1*	-16.6	-1.4	-247.1	10.0
O=C(NCCCn1ccnc1)c1nn2c(C(F)(F)F)cc(-c3ccc(Br)cc3)nc2c1Cl	-0.5	1.1	29.7*	3.7	-4.0
CCCCN1CC[C@H]2C=CC[C@@H](C(=O)NCCc3ccccc3)[C@H]2C1=O	0.7	-1.6	14.3	1.6	-1.1
Cc1cc(C(=O)OCC(=O)Nc2cccc(S(=O)(=O)N(C)C)c2)c(C)o1	-25.0	0.8	24.0*	2.0	0.2
COC/C=C/C1=CC2=CC(=O)C(C)(OC(=O)c3cnc4ccccc4n3)C(=O)C2=CN1Cc1ccccc1 (stereo not drawn)	-1.3	6.7	24.9*	4.3	2.4
Cc1nc(N2N=C(c3ccc(Cl)cc3)CC2c2ccco2)sc1C(=O)N(C)C (stereo not drawn)	25.1*	1.6	-2.2	-187.6	-2.3
COc1ccc(NC(=O)Nc2ncccc2C)cc1	0.9	-1.1	-9.8	0.5	3.3
CC(=O)Nc1ccc(C(C)=NNS(=O)(=O)c2ccccc2)cc1	x	x	x	4.7	x
Cc1nnc2n1NC(c1ccc(Cl)cc1)C(C(=O)N(C)C1CCCCC1)S2 (stereo not drawn)	-1.0	1.8	8.9	1.1	0.2
Nc1nc2ccccc2n1N=Cc1ccc2c(c1)OCO2	x	x	x	7.3	x
CC(=O)Nc1ccc(S(=O)(=O)N2CCN(S(=O)(=O)c3ccc(NC(C)=O)cc3)CC2)cc1	x	0.9	7.8	2.5	2.7
CC1CCCCC1NC(=O)NC(=O)CCl (stereo not drawn)	6.7	0.4	9.0	4.4	-0.1
Nc1ccc(C#Cc2c(-c3ccsc3)oc3ccc(N4CCOCC4)cc23)cc1	3.4	0.3	26.0*	-104.2	1.6
N#C/C(=C\c1ccccc1)C(=O)OCC(=O)N1CCCC1	-0.7	0.3	23.7*	0.7	-4.7
COc1cc(C=NNC(=O)c2cccc(S(=O)(=O)N3CCOCC3)c2)cc(OC)c1O	x	x	x	6.2	x
N/C(=N\OS(=O)(=O)c1ccc(Cl)cc1)c1ccncc1	24.2*	-0.3	-0.1	3.2	0.7
COc1ccc(C=Nn2cnc3c([nH]c4ccc(F)cc43)c2=O)cc1CN1CCCC1	x	x	x	8.2	x
O=C(O)COc1ccccc1C=NNc1ccc([N+](=O)[O-])cc1S(=O)(=O)Nc1ccc(Cl)cc1	x	17.4	-56.9	-5.9	1.2
COc1ccc(C2SCC(=O)N2CCCN(C)C)cc1 (stereo not drawn)	-4.8	2.9	4.1	33.9*	-1.4
CCn1cc(C(=O)NCc2cccs2)c(=O)c2ccc(C)nc21	1.5	-2.1	27.8*	0.8	10.4
Cc1cc(C)cc(OCC(=O)NN=Cc2ccccn2)c1	x	x	x	-1.4	x
O=C(N/N=C/C=C\c1cccc([N+](=O)[O-])c1)c1ccccn1	4.1	-1.4	27.7*	x	0.8
C#CCOCCOCCOCCNc1nc(N2CCN(C(=O)[C@H](CCCCN)n3cc([C@@H](N)[C@H](C)CC)nn3)CC2)nc(N2CCN(C(=O)[C@H](CCC(=O)O)n3cc([C@@H](N)CCCCN)nn3)CC2)n1	x	0.3	9.3	3.0	2.5
NS(=O)(=O)c1cc(C(=O)NNC(=O)c2ccc3c(c2)OCO3)ccc1Cl	x	3.4	28.1*	3.5	1.9
O=C(NCS(=O)(=O)c1ccccc1)c1ccccc1	29.8*	-1.6	-0.4	2.6	5.6
CC(NC(=O)CCC(=O)NC(C)c1ccccc1)c1ccccc1 (stereo not drawn)	-1.1	-1.7	1.0	3.1	4.2
